Among all 360,000 compounds or so, about 1,700 (0.47%) were called active. This is one part of a sample in which actives are shown more often than they occur.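 How the source made its calls: active means inhibition above its plate's cutoff, the mean of tested wells on that plate plus 3 SD (cut at about 29% in these data); inactive means the rest.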
Target: Melanocortin receptor 4 (Homo sapiens) (UniProt P32245)
Assay: MC4R antagonists of cAMP signaling, primary screen, cell-based, TR-FRET, antagonist arm of biased-ligand search (AID 540295);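 further: 0% = Melanotan II alone and 100% = Melanotan II plus saturating MCL0020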
Conditions: MC4R-expressing cells, MTII-stimulated cAMP, LANCE TR-FRET; at 6.5 µM; active compounds read high
Procedure, shortened: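 material = U2OS cells stably expressing human melanocortin 4 receptor (MC4R) | also added = Melanotan II challenge | dosing = single nominal compound dose of 6.5 µM | detection = TR-FRET with Eu-cAMP and labeled anti-cAMP, 671 nm | replication = singlicate | timing = compound 30 min, challenge 1 h, detection 1 h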

Chain of Melanocortin receptor 4 (Homo sapiens) (P32245 whole entry, looked up): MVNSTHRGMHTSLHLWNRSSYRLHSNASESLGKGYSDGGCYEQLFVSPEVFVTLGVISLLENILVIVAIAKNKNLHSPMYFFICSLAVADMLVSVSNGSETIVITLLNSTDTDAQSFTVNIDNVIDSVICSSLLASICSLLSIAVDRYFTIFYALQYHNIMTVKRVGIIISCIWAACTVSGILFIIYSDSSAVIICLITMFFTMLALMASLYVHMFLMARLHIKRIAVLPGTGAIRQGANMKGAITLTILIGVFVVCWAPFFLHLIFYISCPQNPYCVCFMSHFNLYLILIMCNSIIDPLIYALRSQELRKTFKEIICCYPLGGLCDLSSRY

inhibition, active:
COc1ccc2sc(-c3ccc(S(C)(=O)=O)cc3)c(-c3ccc(C(N)=O)cc3)c2c1 35.3%
O=C(Nc1nccs1)c1cc(S(=O)(=O)N2CCOCC2)c(Cl)cc1Cl 35.1%
O=C1C(Cl)=C(Oc2ccccc2)C(=O)c2ccccc21 93.5%
O=C(COC(=O)[C@H](Cc1ccccc1)NC(=O)c1cccs1)Nc1cc(F)ccc1F 31.4%
COc1ccc(C(C)C)cc1S(=O)(=O)Nc1ncn[nH]1 32.9%
O=C(O)CCn1cc(/C=C/C(=O)c2ccc(Cl)cc2)c(-c2cccc(Br)c2)n1 32.5%
O=C(CSc1nc2ccc(Nc3nc(N4CCOCC4)nc(N4CCOCC4)n3)cc2s1)NCc1ccco1 29.5%
CCOc1ccc(Nc2nc(Cl)nc(N3CCN(c4ccc(OC)cc4)CC3)n2)cc1 29.1%
COc1ccc(CCNC(=O)c2cnc(Cl)c(Cl)c2)cc1 29.6%
COc1ccc(-c2n[nH]c(C)c2-c2ccccc2OC)c(O)c1 29.1%
CN(C)C(CNC(=O)CCCOc1ccccc1)c1ccco1 (stereo not given) 29.7%
COC(=O)[C@H](Cc1ccccc1)NC(=O)[C@@H]1C[C@H]1[C@@H](NC(=O)OCc1ccccc1)c1ccccc1 29.7%
CCOC(=O)c1cc(C)nc(S(C)(=O)=O)c1C#N 38.7%
O=C1C=CC(=O)N1c1ccc(N2CCCCC2)cc1 43.8%
CC(C)(C)OC(=O)N1CCC(NC(=O)c2[nH]cnc2C(=O)N[C@@H](Cc2ccccc2)C(=O)OCc2ccccc2)CC1 35.5%
O=S(=O)(NCc1ccco1)c1cnc(Cl)c(Cl)c1 44.9%
N#C/C=C1\Sc2ccccc2C(=O)N1CC(=O)N1CCN(S(=O)(=O)c2ccccc2)CC1 33.4%
COc1ccccc1N(CC(=O)N/N=C(\C)c1ccccc1O)S(=O)(=O)c1ccc(C)cc1 33.9%
COc1ccc(CCNC(=O)COC(=O)c2cnc(Cl)c(Cl)c2)cc1 39.7%

inhibition, inactive:
CCOC(=O)C1CCN(Cc2nnc(-c3cccc(Br)c3)o2)CC1 7.07%
CCc1ccc2oc(=O)cc(CN3CCCCC3C)c2c1 (stereo not given) 10.6%
Brc1c(CSc2nncc3ccccc23)nc2ccccn12 0.34%
Cc1cc(=O)n2nc(N3CCCC(C(=O)N4CCN(C)CC4)C3)sc2n1 (stereo not given) 0.44%
O=S(=O)(NCC1CCCO1)c1cnc(Cl)c(Cl)c1 (stereo not given) 24.7%
O=C(Nc1ccccc1F)c1cc(S(=O)(=O)N2CCCCC2)cs1 3.77%
O=C(COC(=O)/C=C/c1cn(-c2ccccc2)nc1-c1cccnc1)Nc1ccc(Cl)cc1Cl 11.1%
Cc1cc(=O)oc2cc(NC(=O)C3CC(=O)N(Cc4ccccc4)C3)ccc12 (stereo not given) 15.7%
NCCCNC(=S)NCCCN(Cc1ccc(Cl)cc1)c1ccc(Br)cn1 3.71%
CC(=O)c1ccccc1NC(=O)COC(=O)C1COc2ccccc2O1 (stereo not given) 16.3%
Cc1cc(=O)oc2c3c(cc(OCC(=O)NCC(O)c4ccccc4)c12)OC(C)(C)CC3 (stereo not given) 14.2%
O=NN(CCCl)C(=O)NCCc1cccc[n+]1[O-] 7.72%
O=C(Nc1ccc2ccccc2c1[N+](=O)[O-])c1ccccc1 -1.17%
CC(=O)Oc1ccc(-c2cccc(C(=O)N3CCCCC3)c2)cc1 -4.05%
COc1ccc(-c2ccc3c(c2)C2CC3CCN2CCC#N)cc1 (stereo not given) 8.84%
COc1ccccc1-c1nnc(NC(=O)c2cccc(N3C(=O)CCC3=O)c2)o1 17.9%
COc1cc(C(=O)N2CCOC23CCN(Cc2ccccc2)CC3)cc(OC)c1OC 0.19%
Cc1ccccc1N1CCN(C2CCCN(C(=O)c3cn4c(C)cccc4n3)C2)CC1 (stereo not given) -0.92%
C[C@H]([C@@H](O)[C@@H](O)[C@@H](C)C(C)(C)C)[C@H]1CC[C@H]2C3CC[C@H]4C[C@H](OS(=O)(=O)O)[C@@H](OS(=O)(=O)O)C[C@]4(C)[C@H]3CC[C@]12C (stereo not given in full) 9.52%
Cc1cc(=O)c2ccc(NC(=O)c3ccccc3)cc2[nH]1 0.31%
COc1ccc(OC)c(S(=O)(=O)n2c([N+](=O)[O-])cnc2C)c1 0.16%
CCc1nnc(NC(=O)[C@@H](NC(=O)c2cccc(C)c2)C(C)C)s1 2.22%
c1ccc(-n2cccc2)c(N2CCCCC2)c1 4.15%
Cc1ccc(S(=O)(=O)N(CC(=O)NCc2ccco2)c2ccccc2C)cc1 12.4%
NC(=O)c1ccc(NC(=O)COC(=O)C(Cc2ccccc2)NC(=O)c2ccccc2)cc1 (stereo not given) 11%
Cc1cc(C)c2nc(-c3cccnc3)cc(C(=O)Nc3ccc(S(=O)(=O)Nc4onc(C)c4C)cc3)c2c1 19.9%
O=C(N[C@@H](Cc1ccccc1)C(=O)OCc1ccccc1)c1nc[nH]c1C(=O)N[C@@H](Cc1ccccc1)C(=O)OCc1ccccc1 10.8%
CC(=O)N(Cc1cccs1)C1CCOC(C)(C)C1 (stereo not given) -3.32%
COc1ccccc1-c1n[nH]c2c1[C@H](C)CC[C@H]2C(C)C 10%
COc1ccc(NS(=O)(=O)c2ccc(N3CCOCC3)c(NC(=O)/C=C/C(=O)O)c2)cc1 0.91%
CC(C)N(c1ccccc1)c1ncnc(NCCC(=O)O)c1[N+](=O)[O-] 9.58%
CCCNc1ncnc2sc(C)c(C)c12 -9.19%
COc1ccccc1NC(=O)/C=C/C(N)=O 21%
COc1ccc(C(=O)N2CCCCC2c2cc(C(=O)Nc3ccc(F)c(Cl)c3)no2)cc1 (stereo not given) 16.2%
COc1cccc(-c2cc(NC(C)=O)c3ncc(-c4cccc(C(C)=O)c4)n3c2)c1 8.07%
CC1=NN(C(C)C)C(=O)C1 6.17%
COc1ccc(Sc2ccc(NC(=O)c3cccc(Cl)c3)cc2C#N)cc1 5.3%
COc1ccccc1C(=O)NC(CCSC)C(=O)NNC(=O)c1csc(N2CCOCC2)n1 (stereo not given) 14.9%
Cc1cccc(CN2CCC(CNC(=O)Nc3ccc(F)c(Cl)c3)CC2)c1 1.8%
Cc1ccc(S(=O)(=O)N2CCCC2C(=O)NCc2ccco2)cc1 (stereo not given) -0.46%
CC(C)Cc1nc(N2CCOCC2)c(C#N)c2c1CCC2 8.79%
COc1ccc(/C=C/C(=O)c2c(O)cc(OC)cc2OC)cc1 -19.9%
CN(c1ccccc1)S(=O)(=O)c1ccc(NC(=O)COc2ccccc2)cc1 -6.55%
CCNC(=O)CCc1nc(-c2ccc(C(C)(C)C)cc2)no1 9.83%
COc1cc(NC(=O)c2cc(-c3ccc(F)cc3OC(C)C)n[nH]2)cc(OC)c1OC 19.5%
COc1ccc(S(=O)(=O)NC(=O)C2(C)CCN2C(=O)c2ccccc2CCc2ccccc2)cc1 (stereo not given) -3.11%
O=C(NCc1cccnc1)c1cc(S(=O)(=O)N2CCOCC2)c(Cl)cc1Cl 2.73%
COc1cc(S(=O)(=O)Nc2ncn[nH]2)ccc1Cl 3.99%
CC(=O)Nc1cccc(-c2cc(NC(C)=O)c3ncc(-c4ccccc4)n3c2)c1 9.96%
CC(C)CC(=O)Nc1cc(C(F)(F)F)ccc1N1CCOCC1 8.93%
O=C(OCC(=O)N1CCCCCC1)c1ccc(Cl)nc1 2.21%
CC(CCc1ccccc1)NC(=O)c1cnc(Cl)c(Cl)c1 (stereo not given) 9.38%
Cc1ccc([N+](=O)[O-])cc1S(=O)(=O)N1CCCN(C)CC1 -8.59%
CC1(C)C(=O)Nc2ccccc2N1C(=O)COC(=O)Cn1cnc2ccccc2c1=O 13.1%
Cc1ccccc1N1CC(C(=O)Nc2ccc3c(c2)OCO3)CC1=O (stereo not given) 8.22%
Cc1ccc(OCC(=O)Nc2ccc(N3CCN(C(=O)c4ccco4)CC3)cc2)c(C)c1 12.1%
C=CCn1c2ccccc2c2nnc(SCc3[nH]c(=O)[nH]c3C(=O)CCCCC(=O)OCC)nc21 -12.2%
CNC(=O)C1CN(C(=O)c2cccc(S(=O)(=O)N3CCc4ccccc43)c2)c2ccccc2O1 (stereo not given) 5.06%
C=CC(=O)OCCOCCOCCOCCOC(=O)C=C -0.74%
COc1ccc(Cc2cc(-c3ccc(F)cc3)n[nH]c2=O)cc1 9.23%
O=C(Oc1ccc(-c2nnco2)cc1)c1ccc(F)c(S(=O)(=O)N2CCOCC2)c1 16.3%
O=S(=O)(c1ccc(SCc2ccc(Br)cc2)nc1)N1CCOCC1 5.21%
CN(C)S(=O)(=O)c1ccc(NC(=O)COC(=O)Cn2[nH]c(=O)c3ccccc3c2=O)cc1 9.38%
Cc1cc(=O)oc2c3c(cc(OCC(=O)NCc4ccccn4)c12)OC(C)(C)CC3 -0.73%
CCOC(=O)C(CC)Sc1ncnc2c1nnn2-c1ccc(F)cc1 (stereo not given) 9.91%
CCC1CCCCN1C(=S)Nc1ccc(S(=O)(=O)Nc2ncccn2)cc1 (stereo not given) -1.16%
O=S(=O)(Cc1noc(-c2ccc(OC(F)(F)F)cc2)n1)c1ccc(F)cc1 4.42%
COc1ccc(CCCNC(=O)C2Cc3c(-c4cccc(C(N)=O)c4)ccnc3O2)cc1 (stereo not given) 2.69%
COc1ccc(CCNC(=O)CSCc2ccc(Br)cc2)cc1OC 1.08%
[O-][n+]1onc2c1CCc1[nH]c(-c3ccccc3)nc1-2 2.02%
COc1cccc(NC(=O)c2nn(-c3ccc(OC)cc3OC)c(=O)c3ccccc23)c1 -1.09%
N#Cc1ccc(OCC(=O)Nc2nc(-c3ccccn3)cs2)cc1 -1.39%
CC(NC(=O)COc1ccccc1)C(=O)NC1=NCCS1 (stereo not given) 0.52%
CCN1CCN(c2nc(Nc3cc(OC)ccc3OC)nc(Nc3cc(OC)ccc3OC)n2)CC1 12.3%
COC(=O)c1ccccc1NC(=O)Cc1ccccc1OC 18.4%
COCC(C)NC(=O)c1ccc(-n2nc(C(F)(F)F)cc2-c2cccs2)cc1 (stereo not given) 11.7%

Reference: PubChem BioAssay AID540295 (The Scripps Research Institute Molecular Screening Center, 2011)
